Results on two compounds are retold here after ChEMBL document CHEMBL4373712, “Bioactivatable Pseudotripeptidization of Cyclic Dipeptides To Increase the Affinity toward Oligopeptide Transporter 1 for Enhanced Oral Absorption: An Application to Cyclo(l-Hyp-l-Ser) (JBP485)” (J Med Chem, 2019).

Active and inactive are the calls of the source. The rule behind the calls is not given here.

Data set [1] is described as follows: Ratio of half-life in pH 7.2 phosphate buffer to half-life in Sprague-Dawley rat liver homogenates. It is filed as ADME, tissue-based. Particulars: tissue homogenate.
Data set [2] is described as follows: Tmax in Beagle dog assessed as JBP485 level at 12 mg/kg equiv of JBP485 administered orally by UPLC-MS/MS analysis. The class given is ADME, organism-based, Canis lupus familiaris. Particulars: in vivo, po. Summed up:
(§1)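 Male beagle dogs, 2 years old, 8–10 kg, dosed orally at 12 mg/kg (prodrug calculated as JBP485) in aqueous solution. Jugular blood taken 0.167–8 h into heparin, centrifuged, plasma JBP485 by UPLC-MS/MS; n=6.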

The nature of data set [3]: Ratio of half-life in pH 7.2 phosphate buffer to half-life in Sprague-Dawley rat intestinal homogenates. The class given is ADME, tissue-based. As to conditions: tissue homogenate.
For data set [4], the system named is Rattus norvegicus. The data set can be described thus: Anti-hepatitis activity in ANIT-induced Sprague-Dawley rat model of liver injury assessed as reduction in liver necrosis at 3.125 to 25 mg/kg, po administered 30 mins prior to ANIT challenge and subsequent dosing at 8, 22, 32, and 46 hrs post ANIT challenge and measured 48 hrs post ANIT challenge by H and E staining-based assay. It is filed as functional, organism-based. Summed up:
(§2)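 ANIT 50 mg/kg ip liver-injury model in male SD rats, 6 per group. Oral or ip treatment at 30 min before and 8, 22, 32 and 46 h after ANIT. Liver excised at 48 h, fixed in 4% formalin, stained with H&E, and examined microscopically for hepatocellular edema and necrosis.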

In data set [5] the test system is Rattus norvegicus. The data set is described as follows: Anti-hepatitis activity in ANIT-induced Sprague-Dawley rat model of liver injury assessed as reduction in hepatocellular edema at 3.125 to 25 mg/kg, po administered 30 mins prior to ANIT challenge and subsequent dosing at 8, 22, 32, and 46 hrs post ANIT challenge and measured 48 hrs post ANIT challenge by H and E staining-based assay. It is filed as functional, organism-based. Summed up:
as §2

A short description of data set [6]: Terminal half-life in Sprague-Dawley rat at 12 mg/kg, po by UPLC-MS/MS analysis. The class given is ADME, organism-based. Particulars: in vivo, read-out: beta t1/2 (converted). Summed up: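 Fasted male SD rats (200–250 g), oral 12 mg/kg (prodrugs calculated as JBP485). Jugular blood 0.083–10 h, centrifuged, plasma JBP485 by UPLC-MS/MS; n=6.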
Data set [7] can be described thus: Cmax in Sprague-Dawley rat assessed as JBP485 level at 12 mg/kg, po by LC-MS/MS analysis. The class given is ADME, organism-based. The arrangement: dose 12 mg/kg, route oral. Particulars: in vivo. Summed up: (§3)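 Male SD rats, 200-250 g, fasted 12 h with water, n=6. Oral dose of 12 mg/kg as JBP485 equivalent; dose-effect arms at 12 and 100 mg/kg. JBP485 given iv at 6 mg/kg as the reference. Jugular blood taken at 0.083-10 h. Plasma JBP485 by UPLC-MS/MS. Absolute F = (AUCpo×Div)/(AUCiv×Dpo)×100%, using AUC0-t.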

Data set [8] has as its target T1, Solute carrier family 15 member 1 (Homo sapiens, UniProt P46059).
T1 sequence (P46059 whole entry): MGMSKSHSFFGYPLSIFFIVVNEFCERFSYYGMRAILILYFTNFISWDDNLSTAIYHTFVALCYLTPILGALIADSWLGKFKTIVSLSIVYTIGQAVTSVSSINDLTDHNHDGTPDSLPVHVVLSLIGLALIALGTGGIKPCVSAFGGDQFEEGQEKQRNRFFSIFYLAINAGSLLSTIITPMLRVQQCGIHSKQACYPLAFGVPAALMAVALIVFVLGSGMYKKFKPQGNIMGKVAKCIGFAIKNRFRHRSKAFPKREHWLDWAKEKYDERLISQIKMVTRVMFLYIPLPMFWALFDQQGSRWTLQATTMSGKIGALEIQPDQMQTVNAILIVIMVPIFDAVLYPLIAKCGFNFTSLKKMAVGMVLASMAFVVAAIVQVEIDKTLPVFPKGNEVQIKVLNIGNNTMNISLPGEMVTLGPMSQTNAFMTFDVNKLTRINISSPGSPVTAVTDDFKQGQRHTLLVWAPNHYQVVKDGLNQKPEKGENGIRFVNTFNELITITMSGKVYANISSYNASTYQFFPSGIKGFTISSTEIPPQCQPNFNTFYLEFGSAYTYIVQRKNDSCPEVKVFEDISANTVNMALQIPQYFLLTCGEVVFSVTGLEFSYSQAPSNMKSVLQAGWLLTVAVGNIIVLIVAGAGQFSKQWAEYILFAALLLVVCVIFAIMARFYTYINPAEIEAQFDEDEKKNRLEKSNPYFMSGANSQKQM
The data set is described as follows: Substrate activity at PEPT1 in human Caco2 cells assessed as inhibition of Gly-Sar uptake by LC-MS/MS analysis. It is filed as cell-based. The essentials: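 Caco-2 cells with 0.5 mM Gly-Sar probe substrate and competitor at 0.5–50 mM. IC50 by nonlinear fitting; n=3.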

The nature of data set [9]: Cmax in Beagle dog at 12 mg/kg, po by UPLC-MS/MS analysis. The class given is ADME, organism-based, Canis lupus familiaris. The arrangement: dose 12 mg/kg, route oral. As to conditions: in vivo. Summed up:
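Male beagle dogs, 2 years old, 8-10 kg, n=6. Single oral dose of 12 mg/kg (prodrug dosed as JBP485 equivalent) given in aqueous solution. Jugular venipuncture blood taken at 0.167-8 h into sodium heparin tubes. Plasma JBP485 measured by UPLC-MS/MS; AUC0-t and Cmax from the concentration-time profiles.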

A short description of data set [10]: AUC (0 to t) in Sprague-Dawley rat at 12 mg/kg, po by UPLC-MS/MS analysis. It is filed as ADME, organism-based. As to conditions: in vivo. Summed up:
as §3

A short description of data set [11]: Tmax in Beagle dog at 12 mg/kg, po by UPLC-MS/MS analysis. It is filed as ADME, organism-based, Canis lupus familiaris. Particulars: in vivo. Summed up:
as §1

In the case of `CC(C)[C@H](N)C(=O)OC[C@@H]1NC(=O)[C@@H]2C[C@@H](O)CN2C1=O`, the Ratio in data set [1] and in [3] was 3 to 35 in each case. Further, in data set [2], the Tmax was found to be 0.58 h. Further, the outcome with Rattus norvegicus [4] and in the data set with Rattus norvegicus [5] was Active.

Take `O=C1N[C@@H](CO)C(=O)N2C[C@H](O)C[C@@H]12`: the half-life in data set [6] was 2.12 h. Moreover, the Cmax is 27.84 nM/ml in data set [7] and 26.65 nM/ml in data set [9]. Moreover, in data set [8], the Ki was found to be 36 mM. The same compound gave an AUCt in data set [10] of 81.4 nM/ml.hr. Further, the Tmax in data set [11] stood at 1.5 h.
